Laboratory results reported in ChEMBL document CHEMBL4837191, “Prenylated Coumaric Acids from Artemisia scoparia Beneficially Modulate Adipogenesis” (J Nat Prod, 2021).
Calls of active or inactive are those of the source. No cut-off for these calls is given here.

What was measured:
Type in all cases: functional, cell-based
[1] = tested on: 3T3-L1; experiment: Induction of adipogenic differentiation in mouse 3T3-L1 cells assessed as increase in AdipoQ mRNA expression by RT-PCR analysis; conditions: dose 2.5-25 µM
How it was run: (§1)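 3T3-L1 preadipocytes induced 2 days post-confluence with half-strength MDI (IBMX, DEX, insulin in high-glucose DMEM + 10% FBS); compound (2.5, 10, 25 µM, DMSO 1,000× stocks) added at induction and at day-3 feeding (DMEM + 10% FBS, 0.43 µM insulin). RNA harvested 4 days post-MDI; reverse-transcription qPCR, normalized to Nono; compared with DMSO controls.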

[2] = tested on: 3T3-L1; experiment: Inhibition of TNF-alpha induced lipolysis in mouse 3T3-L1 adipocytes assessed as reduction in glycerol release at 2.5 to 25 uM measured after 4 hrs by glycerol reagent based assay; conditions: dose 2.5-25 µM
How it was run: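 Mature 3T3-L1 adipocytes (full MDI: 0.5 mM IBMX, 1 µM DEX, 1.72 µM insulin), refed day 6, then compound (2.5, 10, 25 µM) or DMSO for 3 days. Overnight 0.75 nM TNFα (or BSA/PBS vehicle), then 4 h in low-glucose DMEM + 2% BSA with TNFα. Medium glycerol by Free Glycerol Reagent, normalized to BCA lysate protein.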

[3] = tested on: 3T3-L1; experiment: Induction of adipogenic differentiation in mouse 3T3-L1 cells assessed as increase in PPARgamma mRNA expression by RT-PCR analysis; conditions: dose 2.5-25 µM; how it was run: as §1
[4] = tested on: 3T3-L1; experiment: Induction of adipogenic differentiation in mouse 3T3-L1 cells at 2.5 to 25 uM measured after 4 days by Oil Red O staining; conditions: dose 2.5-25 µM, time 4.0 day
[5] = tested on: 3T3-L1; experiment: Induction of adipogenic differentiation in mouse 3T3-L1 cells assessed as increase in FABP4 mRNA expression by RT-PCR analysis; conditions: dose 2.5-25 µM; how it was run: as §1

Compound | Activity [1] | inhibition [2] | Activity [3] | Activity [4] | Activity [5]
CC(=O)OC/C(C)=C\Cc1cc(/C=C\C(=O)O)cc(C/C=C(/C)CO)c1O | Active | Active | Active | Active | Active
CC(C)=CCc1cc(/C=C/C(=O)O)cc(C/C=C(\C)CO)c1O | Active | inactive | Active | Active | Active
CC(C)=CCc1cc(/C=C/C(=O)O)cc(C/C=C(/C)CO)c1O |  | inactive |  | Active | 
CC(=O)OC/C(C)=C\Cc1cc(/C=C/C(=O)O)cc(C/C=C(/C)CO)c1O | Active | Active | Active | Active | Active
